Data set [1] has as its target Mitogen-activated protein kinase 8 (Homo sapiens, UniProt P45983). The experiment in a line: Inhibition of JNK1 (unknown origin)-mediated ATF2 Thr71 phosphorylation by HTRF assay. Put shortly:
(§1)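 The kinase reaction used biotinylated ATF2 substrate with ATP. The phospho-Thr71-ATF2 product was detected by HTRF with a Europium-cryptate labeled anti-phospho-Thr71-ATF2 antibody. IC50 values are averages of two or more experiments.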
In general terms: TR-FRET usually uses a lanthanide donor and a delayed reading to cut background.

For data set [2], the species on record is Homo sapiens. Description: Selectivity ratio of IC50 for JNK1 (unknown origin) to IC50 for JNK3 (unknown origin).
Data set [3] has as its target Mitogen-activated protein kinase 10 (Homo sapiens, UniProt P53779). Description: Inhibition of JNK3 (unknown origin)-mediated ATF2 Thr71 phosphorylation by HTRF assay. Put shortly:
as §1

For data set [4], the target named is Mitogen-activated protein kinase 10 (Rattus norvegicus, UniProt P49187). Description: Inhibition of JNK3-mediated c-Jun phosphorylation in rat INS-1 cells after 3 hrs by ELISA. The format is cell-based, INS1.
Sequence of Mitogen-activated protein kinase 10 (Rattus norvegicus, UniProt P49187) (P49187 whole entry): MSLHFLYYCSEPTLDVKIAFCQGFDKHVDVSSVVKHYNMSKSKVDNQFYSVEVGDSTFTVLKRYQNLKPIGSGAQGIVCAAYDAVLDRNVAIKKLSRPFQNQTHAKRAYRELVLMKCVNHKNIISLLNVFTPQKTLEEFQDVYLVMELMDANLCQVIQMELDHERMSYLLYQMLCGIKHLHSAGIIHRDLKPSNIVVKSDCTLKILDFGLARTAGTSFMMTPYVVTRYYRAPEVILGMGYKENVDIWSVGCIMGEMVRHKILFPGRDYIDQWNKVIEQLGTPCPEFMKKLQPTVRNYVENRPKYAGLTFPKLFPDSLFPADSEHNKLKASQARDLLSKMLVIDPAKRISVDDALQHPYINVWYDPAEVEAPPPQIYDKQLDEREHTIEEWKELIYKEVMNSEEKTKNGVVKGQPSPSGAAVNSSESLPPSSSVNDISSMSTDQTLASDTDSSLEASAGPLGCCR
Data set [5] can be described thus: Plasma concentration in C57BL6 mouse at 10 mg/kg, ip after 2 hrs. Type of data set: ADME, organism-based. More on the design: dose 10 mg/kg, route intraperitoneal. Put shortly:
(§2)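 C57Bl6 mice (n = 3) were given 10 mg/kg intraperitoneally. Blood and brain were collected 2 h later, and plasma was frozen at −80 °C. Plasma (1:5 v/v) and brain (1:5 w/v) were mixed with acetonitrile, and brain was probe-sonicated. Drug levels were measured by LC–MS/MS against standards prepared in plasma or in blank brain matrix.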

The nature of data set [6]: Plasma clearance in Sprague-Dawley rat at 1 mg/kg, iv and 2 mg/kg, po. The format is ADME, organism-based. A digest of the protocol:
(§3)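 Rats received compound intravenously at 1 mg/kg or by oral gavage at 2 mg/kg. Blood was sampled at 5, 15 and 30 min and at 1, 2, 4, 6 and 8 h into EDTA tubes, and plasma was obtained by centrifugation. Plasma proteins were precipitated with acetonitrile, and drug levels were quantified by LC–MS/MS.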

The nature of data set [7]: AUC in Sprague-Dawley rat at 1 mg/kg, iv and 2 mg/kg, po. The note with it: plasma. The format is ADME, organism-based. Put shortly:
as §3

A short description of data set [8]: Half life in human liver microsomes. The format is ADME, Microsome. (Liver microsomes are a subcellular fraction often used to study metabolism.)
Data set [9] can be described thus: Half life in rat liver microsomes. Type of data set: ADME, Microsome.
Data set [10] is described as follows: Drug uptake in C57BL6 mouse brain at 10 mg/kg, ip after 2 hrs. Type of data set: ADME, organism-based. More on the design: dose 10 mg/kg, route intraperitoneal. The settings on record: read-out: Drug uptake. Put shortly:
as §2

The nature of data set [11]: Half life in Sprague-Dawley rat at 1 mg/kg, iv and 2 mg/kg, po. The format is ADME, organism-based. The note with it: in vivo. Put shortly: as §3
Data set [12] in a line: Oral bioavailability in Sprague-Dawley rat at 2 mg/kg. The format is ADME, organism-based. The note with it: in vivo. Put shortly:
as §3

Here are results for 28 molecules from ChEMBL document CHEMBL2375283, “Design and synthesis of 1-aryl-5-anilinoindazoles as c-Jun N-terminal kinase inhibitors” (Bioorg Med Chem Lett, 2013).

Each structure is given as a SMILES string. Bounds are passed on as bounds.

Sequence of Mitogen-activated protein kinase 10 (Homo sapiens, UniProt P53779) (P53779 whole entry): as the sequence (P49187 whole entry) above, with H27Q, S32Y, V33I, V34A counted along it
Sequence of Mitogen-activated protein kinase 8 (P45983 whole entry): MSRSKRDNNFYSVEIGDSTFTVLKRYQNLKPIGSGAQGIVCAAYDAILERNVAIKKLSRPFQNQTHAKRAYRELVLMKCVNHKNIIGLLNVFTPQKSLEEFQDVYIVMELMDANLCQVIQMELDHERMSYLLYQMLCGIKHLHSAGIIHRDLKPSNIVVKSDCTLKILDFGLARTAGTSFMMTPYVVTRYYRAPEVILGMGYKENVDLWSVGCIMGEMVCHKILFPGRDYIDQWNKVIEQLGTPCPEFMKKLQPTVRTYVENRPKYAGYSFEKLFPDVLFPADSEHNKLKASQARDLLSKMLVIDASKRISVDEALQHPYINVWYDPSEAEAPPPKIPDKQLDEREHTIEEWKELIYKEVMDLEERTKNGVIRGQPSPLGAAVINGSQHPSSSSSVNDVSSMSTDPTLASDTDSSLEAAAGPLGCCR

Take `Cc1cccc(CC(=O)Nc2cnn(-c3cccc(C(=O)NC4CCOC(C)(C)C4)c3)c2)c1` (stereo not given): the IC50 in data set [1] was at least 20000 nM; in [3], 1100 nM. Besides, the Ratio IC50 in data set [2] was above 25.
On to `CCOc1ccc(NC(=O)c2cccc(-n3ncc4cc(Nc5ccccc5F)ccc43)c2)cc1OC`, for which the IC50 in data set [1] came out at 430 nM; in data set [3] it was 46 nM. The Ratio IC50 in [2] turned out to be 5.
For the molecule `O=C(NCCN1CCOCC1)c1cccc(-n2ncc3cc(Nc4ccccn4)ccc32)c1`, the IC50 in [1] came out at 7100 nM; in data set [3], 1400 nM. Moreover, the Ratio IC50 in data set [2] was 5.
As to `COc1ccccc1Nc1ccc2c(cnn2-c2cccc(C(=O)NCCCN3CCOCC3)c2)c1`, the Ratio IC50 in data set [2] was determined as 5. In data set [3], this molecule showed an IC50 of 43 nM.
In the case of `Cc1cc(NC(=O)c2cccc(-n3ncc4cc(Nc5ccccc5F)ccc43)c2)ccc1N1CCOCC1`, the IC50 was found to be 170 nM in data set [1] and 38 nM in data set [3]. Besides, the Ratio IC50 in [2] is 5.
Taken in the same sequence, the figures for `O=C(NCCN1CCOCC1)c1cccc(-n2ncc3cc(Nc4ccccc4Cl)ccc32)n1` were 7010 nM, 640 nM and 10.
In the case of `COc1cc(NC(=O)c2cccc(-n3ncc4cc(Nc5ccccc5C)ccc43)c2)cc(OC)c1OC`, in data set [2], the Ratio IC50 worked out at 5. Also, the IC50 in data set [3] is 59 nM.
Consider `Cc1cccc(NC(=O)c2cccc(-n3ncc4cc(Nc5ccccc5C)ccc43)c2)c1`, for which, in data set [2], the Ratio IC50 is 5. This molecule also came in with a concentration for half-maximal inhibition (IC50) in data set [3] of 250 nM.
For the molecule `O=C(NCCO)c1cccc(-n2ncc3cc(Nc4ccccc4Cl)ccc32)c1`, the IC50 in data set [1] was 800 nM; in [4], at least 20000 nM; in data set [3] it was 35 nM. In addition, the Ratio IC50 in data set [2] turned out to be 5.
As for `Cc1cccc(NC(=O)c2cccc(-n3ncc4cc(Nc5ccccc5F)ccc43)c2)c1`, the concentration at 2 h in [5] worked out at 350 nM; in [10], 30 nM. Further, the clearance in data set [6] amounted to 79 mL/min/kg. The molecule also returned an AUC in [7] of 0.5 µM·h. Besides, the IC50 is 470 nM in [1] and 120 nM in data set [3]. Moreover, the Ratio IC50 in [2] worked out at 5. Moreover, the results for the half-life in data set [8], in [9] and in [11] were 8.9 min, 6 min and 18 min, respectively. In data set [12], this molecule showed a bioavailability of 7%.
For the molecule `Cc1cc(NC(=O)c2cccc(-n3ncc4cc(Nc5ccccc5Cl)ccc43)c2)ccc1N1CCOCC1`, the IC50 in [1] turned out to be 160 nM; in data set [3] it was 32 nM. In addition, the Ratio IC50 in data set [2] worked out at 5.
For the molecule `Cc1cccc(Nc2ccc3c(cnn3-c3cccc(C(=O)NCCN4CCN(C5CCC5)CC4)c3)c2)c1Cl`, the concentration at 2 h in [5] came to 1200 nM; in data set [10] it was 3900 nM. For the same molecule, in [6], the clearance is 25 mL/min/kg. Also, the area under the curve (AUC) in data set [7] amounted to 0.72 µM·h. Besides, the IC50 in data set [1] came to 970 nM; in data set [3], 40 nM. In [2], the Ratio IC50 is 5. Also, the half-life in data set [11] amounted to 198 min. The same molecule came in with a bioavailability in data set [12] of 27%.
Regarding `O=C(NCCCN1CCOCC1)c1cccc(-n2ncc3cc(Nc4ccccc4Cl)ccc32)c1`, the concentration at 2 h came to 280 nM in data set [5] and 570 nM in data set [10]. This molecule also returned a clearance in data set [6] of 123 mL/min/kg. This molecule also came in with an AUC in data set [7] of 0.01 µM·h. In addition, the IC50 in data set [1] came out at 410 nM; in [3] it was 15 nM. In data set [2], the Ratio IC50 amounted to 5. Moreover, the half-life was determined as 8.6 min in data set [8], 5.6 min in data set [9] and 30 min in [11]. In addition, the bioavailability in [12] came to 6%.
On to `COc1cc(NC(=O)c2cccc(-n3cc(Nc4nc5ccccc5[nH]4)cn3)c2)cc(OC)c1OC`, for which the IC50 in data set [3] was above 20000 nM.
As for `COc1cc(NC(=O)c2cccc(-n3ncc4cc(Nc5ccccc5F)ccc43)c2)cc(OC)c1OC`, the concentration at 2 h stood at 790 nM in data set [5] and 50 nM in data set [10]. The molecule also yielded a clearance in data set [6] of 57 mL/min/kg. Also, in data set [7], the AUC worked out at 0.05 µM·h. The values for the IC50 in [1] and in data set [3] were 73 nM and 9 nM, respectively. Also, the Ratio IC50 in [2] is 5. This molecule also yielded a half-life in data set [11] of 90 min. The molecule further had a bioavailability in data set [12] of 5%.
As for `COc1cc(NC(=O)c2cccc(-n3ncc4cc(Nc5ccccc5)ccc43)c2)cc(OC)c1OC`, the IC50 in data set [1] was 200 nM; in [3] it was 24 nM. In addition, the Ratio IC50 in data set [2] was found to be 10. Further, the half-life in [8] worked out at 12.8 min; in data set [9], 5.8 min.
For the molecule `O=C(NCCN1CCOCC1)c1cc(-n2ncc3cc(Nc4c(Cl)cccc4Cl)ccc32)ccn1`, the Ratio IC50 in [2] is 10. This molecule also showed an IC50 in data set [3] of 640 nM.
As for `COc1cc(NC(=O)c2cccc(-n3ncc4cc(Nc5ccccc5Cl)ccc43)c2)cc(OC)c1OC`, the IC50 in data set [1] worked out at 93 nM; in data set [3] it was 12 nM. Moreover, the Ratio IC50 in [2] worked out at 5.
Consider `O=C(NCCCN1CCOCC1)c1ccc(-n2ncc3cc(Nc4ccccc4Cl)ccc32)cc1`, for which the concentration at 2 h in data set [5] came to 240 nM; in data set [10], 690 nM. For the same molecule, the figures for the IC50 in data set [1], in data set [4] and in data set [3] were 920 nM, at least 20000 nM and 33 nM, respectively.
`O=C(NCCN1CCOCC1)c1cccc(-n2ncc3cc(Nc4c(Cl)cccc4Cl)ccc32)c1`: the figures for the IC50 in data set [1] and in data set [3] were 1380 nM and 77 nM, respectively. The Ratio IC50 in [2] was determined as 5.
With `NC(=O)c1cccc(-n2ncc3cc(Nc4ccccc4F)ccc32)c1`, the values for the IC50 in data set [1] and in data set [3] were 730 nM and 63 nM, respectively. In addition, the Ratio IC50 in data set [2] is 5.
As to `O=C(NCCN1CCOCC1)c1ccnc(-n2ncc3cc(Nc4ccccc4Cl)ccc32)c1`, the concentration at 2 h was 530 nM in data set [5] and 1400 nM in [10]. This molecule also yielded a clearance in data set [6] of 54 mL/min/kg. In [7], this molecule showed an AUC of 0.01 µM·h. Besides, the IC50 stood at 2300 nM in [1], 5300 nM in [4] and 120 nM in [3]. The Ratio IC50 in [2] was determined as 10. Besides, the half-life in data set [11] came to 30 min. The bioavailability in data set [12] amounted to 5%.
As to `CN1CCN(CCNC(=O)c2cncc(-n3ncc4cc(Nc5c(Cl)cccc5Cl)ccc43)c2)CC1`, in data set [2], the Ratio IC50 is 10. In data set [3], inhibition was half-maximal at 110 nM (IC50).
Taken in the same sequence, the figures for `O=C(NCCCN1CCOCC1)c1cccc(-n2ncc3cc(Nc4ccccc4F)ccc32)c1` were 5 and 22 nM.
In the case of `CN1CCN(CCNC(=O)c2cccc(-n3ncc4cc(Nc5c(Cl)cccc5Cl)ccc43)c2)CC1`, the concentration at 2 h in data set [5] amounted to 2120 nM; in data set [10], 810 nM. Besides, the clearance in [6] was 34 mL/min/kg. This molecule returned an AUC in data set [7] of 0.38 µM·h. Also, the IC50 in data set [1] was 1200 nM; in [3], 50 nM. For the same molecule, the Ratio IC50 in data set [2] was 5. The molecule further had a half-life in [11] of 120 min. Also, the bioavailability in data set [12] came out at 20%.
Consider `O=C(NCCN1CCOCC1)c1cccc(-n2ncc3cc(Nc4ccccc4)cnc32)c1`, for which the IC50 in data set [1] was 1200 nM; in data set [3], 170 nM. In addition, the Ratio IC50 in data set [2] stood at 10.
`O=C(NCCN1CCOCC1)c1cccc(-n2ncc3cc(Nc4ccccc4Cl)ccc32)c1`: the concentration at 2 h in [5] stood at 560 nM; in [10], 550 nM. In addition, the IC50 was found to be 750 nM in [1], 4100 nM in [4] and 54 nM in [3]. For the same molecule, the Ratio IC50 in data set [2] amounted to 5.
On to `O=C(NCCN1CCOCC1)c1cccc(-n2ncc3cc(Nc4ccccc4Cl)ncc32)c1`, for which the IC50 in data set [1] was 1300 nM; in data set [3], 80 nM. In addition, in data set [2], the Ratio IC50 amounted to 10.

By IC50 is commonly meant the midpoint of a concentration-inhibition curve. The low end stands for higher potency, the high end for lower potency. As usually defined, the AUC is the area under the concentration-time curve, a measure of exposure. Higher therefore signals high exposure. The term half-life denotes how long it takes for the measured level to halve. Broadly, the bioavailability is dose-corrected exposure relative to a reference, in per cent. Read a high bioavailability as good availability.
